Test results: article PMC2893247 (Journal of natural products, 2008)
“Also recorded” adds a separate entry of the source.

Legend:
pGL3-Control construct = test: Luciferase expression from control construct pGL3-Control in T47D cells; type: cell-based, human; conditions: for IC50: Homo sapiens, T47D, read-out: IC50 on luciferase expression from pGL3-control
How it was run: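 T47D cells in DMEM/F12 with 10% FCS were transiently transfected with the constitutive pGL3-Control luciferase construct. Cells were treated with test compound and exposed to hypoxia (1% O2). Luciferase read-out as % inhibition = (1 − treated/induced light output) × 100. IC50 taken from concentration-response data, one experiment in triplicate.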

[1] = tested on: NADH-ubiquinone oxidoreductase (complex I); test: Respiration of digitonin-permeabilized T47D cells, complex I substrates; type: cell-based, human; conditions: malate and pyruvate
VEGF = test: ELISA assay for secreted VEGF protein in T47D cells; type: cell-based, human; conditions: 16 h; for effect on hypoxic induction of secreted VEGF protein: hypoxia (1% O2)
How it was run: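 T47D cells plated at 356,000/well and incubated overnight at 37°C. Test compound added in serum-free DMEM/F12. After 30 min in air, treatment continued 16 h under 1% O2/5% CO2/94% N2 or with 10 μM 1,10-phenanthroline. Secreted VEGF in conditioned medium measured by ELISA and normalised to total lysate protein (BCA assay).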

HIF-1 [2] = test: T47D cell-based reporter assay for HIF-1 activity; set-up: species or system human
How it was run: (§1)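 PC-3 or T47D cells in DMEM/F12 with 10% FCS were transiently transfected with the HIF-1 reporter pHRE3-TK-luc. HIF-1 was induced by hypoxia (1% O2) or 10 μM 1,10-phenanthroline with test compound present. % inhibition = (1 − treated/induced luminescence) × 100. IC50 from concentration-response data, one experiment in triplicate. Potency given as fold change in IC50 relative to a reference analogue.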

MDA-MB-231 cells = test: Cell proliferation/viability assay, MDA-MB-231; type: cell-based, human; conditions: normoxic or hypoxic conditions, data not shown
How it was run: (§2)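 Cells kept in DMEM/F12 with 10% FCS and antibiotics at 37°C. Plated at 30,000 cells/well and left overnight, then given test compound in serum-free medium. After 30 min, incubated 48 h under normoxia (5% CO2/95% air) or hypoxia (1% O2/5% CO2/94% N2). Viability read by neutral red or by sulforhodamine B (TCA fix, 0.4% dye, Tris extraction, A490 minus A690). Reported as % inhibition versus control.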

HIF-1α protein = test: Western blot for nuclear HIF-1α protein in T47D cells; type: cell-based, human; conditions: T47D nuclear extract; for effect on induction of HIF-1α protein by hypoxia: 4 h hypoxia (1% O2)
How it was run: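 T47D cells plated at 10 × 10^6 per 100 mm dish for 16 h. Test compound given 30 min at 37°C, then 10 μM 1,10-phenanthroline or 1% O2 for 4 h. Nuclear extracts (60 μg protein) run on 8% SDS-PAGE and blotted to nitrocellulose. Probed with anti-HIF-1α monoclonal antibody (1:500, 1 h, RT), then HRP anti-mouse (1:30,000, 40 min), with chemiluminescent detection.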

PC-3 cells = test: Cell proliferation/viability assay, PC-3; type: cell-based, human; conditions: normoxic or hypoxic conditions, data not shown
How it was run: as §2

HIF-1 [3] = test: PC-3 cell-based reporter assay for HIF-1 activity; set-up: species or system human
How it was run: as §1

CC(=O)C1=CC[C@H]2[C@]3(C)CC[C@H]4C(C)(C)CCC[C@]4(CO)[C@H]3CC(=O)[C@]2(C)[C@H]1C=O [Compound 9, 22-hydroxy-24-methyl-12,24-dioxoscalar-16-en-25-al]
IC50 (pGL3-Control construct): 2.6 µM

C=C(C)[C@H]1Cc2c(ccc3c2O[C@@H]2COc4cc(OC)c(OC)cc4[C@@H]2C3=O)O1 [rotenone, reference compound]
effect on complex I-mediated mitochondrial respiration [1]: inhibited

C/C(=C\CCc1ccoc1)CC/C=C(\C)CCCC1=CC(=O)OC1 [Compound 6, furospongolide]
effect on increase in secreted VEGF protein level caused by 1,10-phenanthroline (VEGF; 30 μM, 1,10-phenanthroline (10 μM)): did not affect | effect on hypoxic induction of secreted VEGF protein (VEGF): decreased hypoxic induction of secreted VEGF proteins in a concentration-dependent manner; also recorded: inhibits hypoxic induction of HIF-1 target VEGF protein | effect on hypoxic induction of secreted VEGF protein (VEGF; listed as Furospongolide): blocked the induction | effect on complex I-mediated mitochondrial respiration [1]: selectively inhibits mitochondrial complex I-mediated respiration; also recorded: disrupting complex I | selectivity towards HIF-1 inhibition relative to suppression of hypoxic T47D cell proliferation/viability (HIF-1 [2]): more than 10 fold | effect on cell proliferation/viability (MDA-MB-231 cells): Neither 6 nor the 6/6a mixture affected | effect on induction of HIF-1α protein by 1,10-phenanthroline (HIF-1α protein; 4 h 1,10-phenanthroline 10 μM): only weakly inhibited | effect on induction of HIF-1α protein by hypoxia (HIF-1α protein): blocked the induction of HIF-1α protein by hypoxia; also recorded: blocks the induction of nuclear HIF-1 α protein accumulation | effect on induction of HIF-1α protein by hypoxia (HIF-1α protein; listed as Furospongolide): inhibiting the hypoxic induction of HIF-1α protein | effect on cell proliferation/viability (PC-3 cells): Neither 6 nor the 6/6a mixture affected

COC(=O)[C@]12CCCC(C)(C)[C@@H]1CC[C@@]1(C)[C@@H]3CC=C(C(C)=O)[C@H](C=O)[C@@]3(C)C(=O)C[C@@H]12 [Compound 8, 24-methyl-12,24,25-trioxoscalar-16-en-22-oate]
reduction in potency of HIF-1 inhibition in comparison to 7 (HIF-1 [2]): 5 to 7 fold | IC50 (pGL3-Control construct): 23 µM | reduction in potency of HIF-1 inhibition in comparison to 7 (HIF-1 [3]): 11 to 15 fold

CC(=O)C1=CC[C@H]2[C@]3(C)CC[C@H]4C(C)(C)CCC[C@]4(CO)[C@H]3C[C@H](O)[C@]2(C)[C@H]1C=O [Compound 7, 22-Hydroxy-24-methyl-12α-hydroxy-24-oxoscalar-16-en-25-al]
effect on luciferase expression from control construct pGL3-Control (pGL3-Control construct; Figure 1B, 1D): suppressed luciferase expression
